From ChEMBL document CHEMBL1629621, “Evaluation of strategies for improving proteolytic resistance of antimicrobial peptides by using variants of EFK17, an internal segment of LL-37” (Antimicrob Agents Chemother, 2009)
In brackets after ≈: the same amount, converted by molar mass. Activity calls are given as the source filed them. The rule behind the calls is not given here. Where a SMILES comes first, the peptide text is derived from it.

Assays:
Lipid bilayer [1] = assay: Induction of DOPC-cholesterol liposome leakage in cell-free system at 0.1 to 1 uM after 45 mins; format: functional
Summary of the method: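 Carboxyfluorescein-loaded (100 mM, self-quenching) DOPC-cholesterol 3:2 unilamellar liposomes, about 110 nm, at 10 µM lipid in Tris buffer at 37°C with stirring. Peptide was added at a single concentration per experiment, between 0.01 and 1 µM. After a 10 min baseline, fluorescence increase was followed for 45 min and the limiting leakage level taken.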

Lipid bilayer [2] = assay: Binding affinity to DOPC-cholesterol liposome at 10 to 1000 uM after 45 mins by ellipsometry
Summary of the method: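 Ellipsometry on DOPC-cholesterol bilayers deposited from DDM micelles onto silica. Peptide was added cumulatively in 10 mM Tris, pH 7.4, with 5 mM glucose at 37°C; […] adds 150 mM NaCl. Each step was followed 45 min to saturation. Adsorbed amount was calculated from refractive index and thickness, with dn/dc 0.154 cm3/g. Duplicates.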

[3] = Stability of the compound at 136 uM after 4 hrs in presence of human neutrophil elastase; format: ADME
Summary of the method: (§1)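 Peptide at 136 µM was incubated with protease (peptide:enzyme 300:1) for 4 h at 37°C in 10 mM Tris, pH 7.4. The reaction was stopped by boiling in Laemmli buffer, then run on Tris-Tricine 16.5% SDS-PAGE and Coomassie stained. Band densitometry gave the undegraded fraction, normalized to peptide incubated without enzyme. Two separate experiments.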

Pseudomonas aeruginosa [4] = assay: Antimicrobial activity against Pseudomonas aeruginosa 15159 after 21 hrs by broth microdilution method; format: functional; details: Pseudomonas aeruginosa, 15159, 21 h
Summary of the method: (§2)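 Microtiter broth dilution at 37°C for 21 h in DEAE-refined LB medium prepared in 10 mM Tris, pH 7.4. Bacteria were grown overnight in 3% trypticase soy broth, rinsed in Tris and used at about 10^6 CFU/ml. Final peptide was 0.6–80 µM in twofold steps. Growth was read visually as pellet and at OD540. MIC is >95% inhibition with no visible pellet. Two separate experiments.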

Pseudomonas aeruginosa [5] = assay: Antimicrobial activity against Pseudomonas aeruginosa ATCC 27853 after 21 hrs by broth microdilution method; format: functional; details: ATCC 27853, 21 h; summary of the method: as §2
Staphylococcus aureus [6] = assay: Antimicrobial activity against Staphylococcus aureus 29213 after 21 hrs by broth microdilution method; format: functional; details: Staphylococcus aureus, 29213, 21 h; summary of the method: as §2
[7] = Stability of the compound at 136 uM after 4 hrs in presence of Pseudomonas aeruginosa elastase; format: ADME; summary of the method: as §1
Staphylococcus aureus [8] = assay: Antimicrobial activity against Staphylococcus aureus 2844 after 21 hrs by broth microdilution method; format: functional; details: Staphylococcus aureus, 2844, 21 h; summary of the method: as §2
[9] = Stability of the compound at 136 uM after 4 hrs in presence of aureolysin; format: ADME; summary of the method: as §1
[10] = Stability of the compound at 136 uM after 4 hrs in presence of […] V8 protease; format: ADME; summary of the method: as §1
Staphylococcus aureus [11] = assay: Antimicrobial activity against Staphylococcus aureus FDA 486 after 21 hrs by broth microdilution method; format: functional; details: FDA 486, 21 h; summary of the method: as §2

SMILES | Activity (Lipid bilayer [1]) | Activity (Lipid bilayer [2]) | Stability [3] | MIC (Pseudomonas aeruginosa [4]) [µM] | MIC (Pseudomonas aeruginosa [5]) [µM] | MIC (Staphylococcus aureus [6]) [µM] | Stability [7] | MIC (Staphylococcus aureus [8]) [µM] | Stability [9] | Stability [10] | MIC (Staphylococcus aureus [11]) [µM]
CC[C@H](C)[C@@H](NC(=O)[C@H](CCCNC(=N)N)NC(=O)[C@H](CCC(N)=O)NC(=O)[C@@H](NC(=O)[C@H](NC(=O)[C@H](CCCNC(=N)N)NC(=O)[C@H](CCCCN)NC(=O)[C@@H](Cc1ccccc1)NC(=O)[C@H](CCC(=O)O)NC(C)=O)[C@@H](C)CC)C(C)C)C(=O)N[C@@H](CCCCN)C(=O)N[C@@H](CC(=O)O)C(=O)N[C@H](Cc1ccccc1)C(=O)N[C@@H](CC(C)C)C(=O)N[C@@H](CCCNC(=N)N)C(=O)N[C@@H](CC(N)=O)C(=O)N[C@@H](CC(C)C)C(=O)N[C@H](C(N)=O)C(C)C | Active |  |  |  |  |  |  |  |  |  | 
CC[C@H](C)[C@H](NC(=O)[C@H](CCCNC(=N)N)NC(=O)[C@H](CCC(N)=O)NC(=O)[C@@H](NC(=O)[C@H](NC(=O)[C@H](CCCNC(=N)N)NC(=O)[C@H](CCCCN)NC(=O)[C@@H](Cc1ccccc1)NC(=O)[C@@H](N)CCC(=O)O)[C@@H](C)CC)C(C)C)C(=O)N[C@@H](CCCCN)C(=O)N[C@@H](CC(=O)O)C(=O)N[C@H](Cc1ccccc1)C(=O)N[C@@H](CC(C)C)C(=O)N[C@@H](CCCNC(=N)N)C(=O)N[C@@H](CC(N)=O)C(=O)N[C@@H](CC(C)C)C(=O)N[C@H](C(=O)O)C(C)C | Active | Active |  |  |  |  |  |  |  |  | 
CC(=O)N[C@@H](CCC(=O)O)C(=O)N[C@@H](Cc1c[nH]c2ccccc12)C(=O)N[C@@H](CCCCN)C(=O)N[C@@H](CCCNC(=N)N)C(=O)N[C@@H](Cc1c[nH]c2ccccc12)C(=O)N[C@H](C(=O)N[C@@H](CCC(N)=O)C(=O)N[C@@H](CCCNC(=N)N)C(=O)N[C@@H](Cc1c[nH]c2ccccc12)C(=O)N[C@@H](CCCCN)C(=O)N[C@@H](CC(=O)O)C(=O)N[C@@H](Cc1c[nH]c2ccccc12)C(=O)N[C@@H](CC(C)C)C(=O)N[C@@H](CCCNC(=N)N)C(=O)N[C@@H](CC(N)=O)C(=O)N[C@@H](CC(C)C)C(=O)N[C@H](C(N)=O)C(C)C)C(C)C (Ac-EWKRWVQRWKDWLRNLV-NH2) | Active |  | Stable | 10 (≈ 24.4 µg/mL) | 10 (≈ 24.4 µg/mL) | 10 (≈ 24.4 µg/mL) | Unstable | 5 (≈ 12.2 µg/mL) | Stable | Stable | 5 (≈ 12.2 µg/mL)
CC[C@@H](C)[C@@H](NC(=O)[C@H](CCCNC(=N)N)NC(=O)[C@H](CCC(N)=O)NC(=O)[C@@H](NC(=O)[C@H](NC(=O)[C@H](CCCNC(=N)N)NC(=O)[C@H](CCCCN)NC(=O)[C@@H](Cc1ccccc1)NC(=O)[C@H](CCC(=O)O)NC(C)=O)[C@H](C)CC)C(C)C)C(=O)N[C@@H](CCCCN)C(=O)N[C@@H](CC(=O)O)C(=O)N[C@H](Cc1ccccc1)C(=O)N[C@@H](CC(C)C)C(=O)N[C@@H](CCCNC(=N)N)C(=O)N[C@@H](CC(N)=O)C(=O)N[C@@H](CC(C)C)C(=O)N[C@H](C(N)=O)C(C)C [listing 1 of 2 here] |  |  |  | > 80 | > 80 | > 80 |  | > 80 |  |  | > 80
CC[C@@H](C)[C@@H](NC(=O)[C@H](CCCNC(=N)N)NC(=O)[C@H](CCC(N)=O)NC(=O)[C@@H](NC(=O)[C@H](NC(=O)[C@H](CCCNC(=N)N)NC(=O)[C@H](CCCCN)NC(=O)[C@@H](Cc1ccccc1)NC(=O)[C@H](CCC(=O)O)NC(C)=O)[C@H](C)CC)C(C)C)C(=O)N[C@@H](CCCCN)C(=O)N[C@@H](CC(=O)O)C(=O)N[C@H](Cc1ccccc1)C(=O)N[C@@H](CC(C)C)C(=O)N[C@@H](CCCNC(=N)N)C(=O)N[C@@H](CC(N)=O)C(=O)N[C@@H](CC(C)C)C(=O)N[C@H](C(N)=O)C(C)C [listing 2 of 2 here] |  |  | Stable |  |  |  | Stable |  | Stable | Stable | 
CC[C@@H](C)[C@@H](NC(=O)[C@H](CCCNC(=N)N)NC(=O)[C@H](CCC(N)=O)NC(=O)[C@@H](NC(=O)[C@H](NC(=O)[C@H](CCCNC(=N)N)NC(=O)[C@H](CCCCN)NC(=O)[C@@H](Cc1ccccc1)NC(=O)[C@@H](N)CCC(=O)O)[C@H](C)CC)C(C)C)C(=O)N[C@@H](CCCCN)C(=O)N[C@@H](CC(=O)O)C(=O)N[C@H](Cc1ccccc1)C(=O)N[C@@H](CC(C)C)C(=O)N[C@@H](CCCNC(=N)N)C(=O)N[C@@H](CC(N)=O)C(=O)N[C@@H](CC(C)C)C(=O)N[C@H](C(=O)O)C(C)C [listing 1 of 2 here] |  |  |  | > 80 | > 80 | > 80 |  | > 80 |  |  | > 80
CC[C@H](C)[C@H](NC(=O)[C@H](CCCCN)NC(=O)[C@H](CCC(=O)O)NC(=O)[C@H](CCCCN)NC(=O)[C@H](CO)NC(=O)[C@H](CCCCN)NC(=O)[C@H](CCCNC(=N)N)NC(=O)[C@H](Cc1ccccc1)NC(=O)[C@H](Cc1ccccc1)NC(=O)[C@H](CC(=O)O)NC(=O)CNC(=O)[C@H](CC(C)C)NC(=O)[C@@H](N)CC(C)C)C(=O)NCC(=O)N[C@@H](CCCCN)C(=O)N[C@@H](CCC(=O)O)C(=O)N[C@@H](Cc1ccccc1)C(=O)N[C@@H](CCCCN)C(=O)N[C@@H](CCCNC(=N)N)C(=O)N[C@H](C(=O)N[C@H](C(=O)N[C@@H](CCC(N)=O)C(=O)N[C@@H](CCCNC(=N)N)C(=O)N[C@H](C(=O)N[C@@H](CCCCN)C(=O)N[C@@H](CC(=O)O)C(=O)N[C@@H](Cc1ccccc1)C(=O)N[C@@H](CC(C)C)C(=O)N[C@@H](CCCNC(=N)N)C(=O)N[C@@H](CC(N)=O)C(=O)N[C@@H](CC(C)C)C(=O)N[C@H](C(=O)N1CCC[C@H]1C(=O)N[C@@H](CCCNC(=N)N)C(=O)N[C@H](C(=O)N[C@@H](CCC(=O)O)C(=O)N[C@@H](CO)C(=O)O)[C@@H](C)O)C(C)C)[C@@H](C)CC)C(C)C)[C@@H](C)CC [CATHELICIDIN] |  |  | Unstable | 2.5 (≈ 11.2 µg/mL) | 2.5 (≈ 11.2 µg/mL) | 5 (≈ 22.5 µg/mL) | Unstable | 5 (≈ 22.5 µg/mL) | Unstable | Unstable | 2.5 (≈ 11.2 µg/mL)
CC[C@@H](C)[C@@H](NC(=O)[C@H](CCCNC(=N)N)NC(=O)[C@H](CCC(N)=O)NC(=O)[C@@H](NC(=O)[C@H](NC(=O)[C@H](CCCNC(=N)N)NC(=O)[C@H](CCCCN)NC(=O)[C@@H](Cc1ccccc1)NC(=O)[C@@H](N)CCC(=O)O)[C@H](C)CC)C(C)C)C(=O)N[C@@H](CCCCN)C(=O)N[C@@H](CC(=O)O)C(=O)N[C@H](Cc1ccccc1)C(=O)N[C@@H](CC(C)C)C(=O)N[C@@H](CCCNC(=N)N)C(=O)N[C@@H](CC(N)=O)C(=O)N[C@@H](CC(C)C)C(=O)N[C@H](C(=O)O)C(C)C [listing 2 of 2 here] |  |  | Stable |  |  |  | Stable |  | Stable | Stable | 
